{"source": "ChEMBL document CHEMBL1131235", "about": "“(R)-(+)-2-[[[3-(Morpholinomethyl)-2H-chromen-8-yl]oxy]methyl] morpholine methanesulfonate: a new selective rat 5-hydroxytryptamine1B receptor antagonist” (J Med Chem, 1998)", "key": {"[1]": {"test": "Antagonism of the induced potentiation of K+ stimulated [3H]-5-HT release from brain slices with 5-HT (100 nM) at a concentration of 1000 nM, expressed as percent of control", "format": "functional, Rattus norvegicus", "parameters": "scale not given: the % may be the effect or the level left", "outline": "(§1)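 Superfused rat occipital cortex slices (0.3 × 0.3 mm) preloaded with [3H]-5-HT; Krebs-Henseleit pH 7.4 with 2.5 μM citalopram, 0.4 mL/min. Two 4-min 25 mM KCl pulses (62 and 98 min). Compound and 5-HT were given in the same solution. Fractions and slices were counted by scintillation. S2/S1 is expressed as % of control.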"}, "Rattus norvegicus [2]": {"species_on_record": "Rattus norvegicus", "test": "Percent control of the stimulation ratio S2 (second stimulation)/S1(first stimulation) at a concentration of 100 nM. (P<0.05)", "format": "functional"}, "[3]": {"test": "Potentiation of K+ stimulated release of [3H]5-HT from brain slices at a concentration of 0 nM. (activity expressed as ratio of S2 (second stimulation)/S1(first stimulation))", "format": "functional, Rattus norvegicus"}, "[4]": {"test": "Antagonism of the induced potentiation of K+ stimulated [3H]5-HT release from brain slices with 5-HT (1000 nM) at a concentration of 1000 nM.", "format": "functional, Rattus norvegicus", "outline": "(§2)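 Rat occipital cortex slices (0.3 × 0.3 mm) were preloaded with [3H]-5-HT and superfused at 0.4 mL/min with oxygenated Krebs-Henseleit buffer, pH 7.4, containing 2.5 μM citalopram. After a 50 min wash, 4-min fractions were collected. 25 mM KCl was applied for 4 min at 62 min and again at 98 min. Test compound and 5-HT were given together in the same solution for 72 min. Fraction and slice radioactivity were counted by liquid scintillation. S2/S1 was expressed as % of control; Dunnett's t-test after ANOVA.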"}, "[5]": {"test": "Antagonism of the induced potentiation of K+ stimulated [3H]5-HT release from brain slices with 5-HT (100 nM) at a concentration of 1000 nM.", "format": "functional, Rattus norvegicus", "outline": "as §2"}, "[6]": {"test": "Potentiation of K+ stimulated release of [3H]-5-HT from brain slices at a concentration of 10 nM. (activity expressed as ratio of S2 (second stimulation)/S1(first stimulation))", "format": "functional, Rattus norvegicus", "outline": "(§3)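 Rat occipital cortex slices (0.3 × 0.3 mm) preloaded with [3H]-5-HT, superfused at 0.4 mL/min with oxygenated Krebs-Henseleit pH 7.4 containing 2.5 μM citalopram. Two 4-min 25 mM KCl pulses at 62 and 98 min, compound present for 72 min spanning S2. Fractional release counted by liquid scintillation. S2/S1 ratio reported, also as % of control; n=3–8.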"}, "Rattus norvegicus [7]": {"species_on_record": "Rattus norvegicus", "test": "Effect on 5-HIAA/5-HT turnover in Hyphalamus of rat brain, expressed as percent of control", "format": "functional", "outline": "(§4)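 Rats received compound 20 mg/kg sc or saline 30 min before NSD 1015 (3-hydroxybenzylhydrazine dihydrochloride), 100 mg/kg sc. They were killed 30 min later. Hypothalamus, hippocampus, frontal cortex and striatum were dissected, frozen on dry ice and stored at -70 °C. 5-HTP, 5-HT and 5-HIAA were measured by HPLC and expressed as % of saline control.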"}, "Rattus norvegicus [8]": {"species_on_record": "Rattus norvegicus", "test": "Percent control of the stimulation ratio S2 (second stimulation)/S1(first stimulation) at a concentration of 10 nM. (P>0.05)", "format": "functional"}, "Rattus norvegicus [9]": {"species_on_record": "Rattus norvegicus", "test": "Effect on 5-HTP turnover in hypothalamus of rat brain, expressed as percent of control", "format": "functional", "outline": "as §4"}, "[10]": {"target": "5-hydroxytryptamine receptor 7 (Rattus norvegicus, UniProt P32305)", "sequence (P32305 whole entry)": "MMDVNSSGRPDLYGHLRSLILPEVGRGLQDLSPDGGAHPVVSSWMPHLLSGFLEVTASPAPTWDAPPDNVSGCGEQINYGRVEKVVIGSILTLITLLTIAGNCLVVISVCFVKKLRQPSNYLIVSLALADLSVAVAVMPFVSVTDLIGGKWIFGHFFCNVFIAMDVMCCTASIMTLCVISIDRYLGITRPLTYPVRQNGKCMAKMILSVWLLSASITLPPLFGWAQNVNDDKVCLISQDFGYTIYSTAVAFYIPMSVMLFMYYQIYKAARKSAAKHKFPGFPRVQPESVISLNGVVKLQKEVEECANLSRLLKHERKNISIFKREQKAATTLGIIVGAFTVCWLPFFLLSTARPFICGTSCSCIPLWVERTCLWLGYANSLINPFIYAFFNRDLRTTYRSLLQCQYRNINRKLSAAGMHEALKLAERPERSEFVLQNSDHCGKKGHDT", "test": "Binding affinity against 5-hydroxytryptamine 7 receptor using from CHO cell membranes [3H]5-HT as the radioligand.", "outline": "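Binding by the Johansson et al. method. 5-HT2A used [3H]ketanserin and 5-HT2C used [3H]mesulergine, both on rat cortex. 5-HT6 and 5-HT7 used [3H]-5-HT on CHO cell membranes expressing the rat receptors.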"}, "[11]": {"test": "Potentiation of K+ stimulated release of [3H]5-HT from brain slices at a concentration of 1000 nM. (activity expressed as ratio of S2 (second stimulation)/S1(first stimulation))", "format": "functional, Rattus norvegicus", "outline": "as §3"}, "Rattus norvegicus [12]": {"species_on_record": "Rattus norvegicus", "test": "Effect on 5-HTP turnover in Hippocampus of rat brain, expressed as percent of control", "format": "functional", "outline": "as §4"}, "[13]": {"test": "Effect on 5-HIAA/5-HT turnover in Frontal cortex of rat brain, expressed as percent of control", "format": "functional", "outline": "as §4"}, "[14]": {"test": "Antagonism of the induced potentiation of K+ stimulated [3H]5-HT release from brain slices with 5-HT (1000 nM) at a concentration of 1000nM, expressed as percent of control", "format": "functional, Rattus norvegicus", "parameters": "scale not given: the % may be the effect or the level left", "outline": "as §1"}, "Rattus norvegicus [15]": {"species_on_record": "Rattus norvegicus", "test": "Effect on 5-HIAA/5-HT turnover in Striatum of rat brain, expressed as percent of control", "format": "functional", "outline": "as §4"}, "[16]": {"target": "Muscarinic acetylcholine receptor M3 (Rattus norvegicus, UniProt P08483)", "sequence (P08483 whole entry)": "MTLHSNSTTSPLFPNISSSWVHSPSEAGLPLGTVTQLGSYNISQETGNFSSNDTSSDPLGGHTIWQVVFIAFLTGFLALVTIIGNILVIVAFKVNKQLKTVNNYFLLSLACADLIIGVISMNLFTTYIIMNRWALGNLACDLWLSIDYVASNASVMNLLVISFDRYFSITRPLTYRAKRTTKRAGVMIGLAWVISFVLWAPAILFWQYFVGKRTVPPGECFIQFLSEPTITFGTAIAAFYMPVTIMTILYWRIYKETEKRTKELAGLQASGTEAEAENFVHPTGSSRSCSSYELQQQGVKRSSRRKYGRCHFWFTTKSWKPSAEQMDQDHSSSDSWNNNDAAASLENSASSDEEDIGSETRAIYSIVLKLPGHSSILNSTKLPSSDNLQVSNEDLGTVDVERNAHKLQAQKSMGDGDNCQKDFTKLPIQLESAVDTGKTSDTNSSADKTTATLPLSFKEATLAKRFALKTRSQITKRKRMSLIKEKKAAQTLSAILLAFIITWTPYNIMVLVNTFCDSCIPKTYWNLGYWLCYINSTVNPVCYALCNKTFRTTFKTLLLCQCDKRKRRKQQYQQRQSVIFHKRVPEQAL", "test": "Binding affinity against Muscarinic acetylcholine receptor using [3H]QNB as the radioligand."}, "[17]": {"test": "Potentiation of K+ stimulated release of [3H]5-HT from brain slices at a concentration of 100 nM. (activity expressed as ratio of S2 (second stimulation)/S1(first stimulation))", "format": "functional, Rattus norvegicus", "outline": "as §3"}, "Rattus norvegicus [18]": {"test_system": "Rattus norvegicus", "test": "Effect on the wet dog shake response(WDS) in rats after 9 determinations at a dose of 3mg/kg, sc pretreated with 200 mg/kg ip of pCPA.", "format": "functional", "conditions": "route subcutaneous", "outline": "(§5)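 Rats were pretreated with pCPA 200 mg/kg ip or saline at 72 and 48 h before compound, 3 mg/kg sc. Wet dog shakes (whole-body and head shakes) were counted from 5 to 65 min after injection. Groups of 8-10 rats were compared with saline-treated rats (n = 30), Dunnett's t-test after ANOVA.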"}, "Rattus norvegicus [19]": {"test_system": "Rattus norvegicus", "test": "Effect on the wet dog shake response(WDS) in rats after 10 determinations at a dose of 3 mg/kg, sc pretreated with saline", "format": "functional", "conditions": "route subcutaneous", "outline": "as §5"}, "Rattus norvegicus [20]": {"species_on_record": "Rattus norvegicus", "test": "Percent control of the stimulation ratio S2 (second stimulation)/S1(first stimulation) at a concentration of 1000 nM. (p<0.05)", "format": "functional"}}, "note": "Several values for one entry are separate records, joined by “and”; a condition that tells them apart may be missing. Equal entries are not always repeated."}
{"compound": "C1=C(CN2CCOCC2)COc2c1cccc2OC[C@H]1CNCCO1.CS(=O)(=O)O", "values": [{"measurement": "Activity", "setting": "[1]", "result": "149% and 161%"}, {"measurement": "Control", "setting": "Rattus norvegicus [2]", "result": 131, "unit": "%"}, {"measurement": "Potentiation", "setting": "[3]", "result": 0.99}, {"measurement": "Ratio of stimulation", "setting": "[4]", "result": "1.12 and 0.8"}, {"measurement": "Ratio of stimulation", "setting": "[5]", "result": "1.28 and 1.39"}, {"measurement": "Potentiation", "setting": "[6]", "result": 1.11}, {"measurement": "Activity", "setting": "Rattus norvegicus [7]", "result": 166, "unit": "%"}, {"measurement": "Control", "setting": "Rattus norvegicus [8]", "result": 115, "unit": "%"}, {"measurement": "Activity", "setting": "Rattus norvegicus [9]", "result": 140, "unit": "%"}, {"measurement": "Ki", "setting": "[10]", "result": "> 3000", "unit": "nM"}, {"measurement": "Potentiation", "setting": "[11]", "result": 1.44}, {"measurement": "Activity", "setting": "Rattus norvegicus [12]", "result": 148, "unit": "%"}, {"measurement": "Activity", "setting": "[13]", "result": 161, "unit": "%"}, {"measurement": "Activity", "setting": "[14]", "result": "149% and 107%"}, {"measurement": "Activity", "setting": "Rattus norvegicus [15]", "result": 145, "unit": "%"}, {"measurement": "Ki", "setting": "[16]", "result": "> 1000", "unit": "nM"}, {"measurement": "Potentiation", "setting": "[17]", "result": 1.23}, {"measurement": "No. of WDS/60 min", "setting": "Rattus norvegicus [18]", "result": 9.2}, {"measurement": "No. of WDS/60 min", "setting": "Rattus norvegicus [19]", "result": 17}, {"measurement": "Control", "setting": "Rattus norvegicus [20]", "result": 153, "unit": "%"}]}
